Rows were chosen to be rich in hits. Some 1.4% of all compounds tested hit in one or more screens of this group.
CAL PDZ FP-1 – untagged CAL PDZ binding inhibitors, primary screen, biochemical, fluorescence polarization, HTS. AID 602252, 2012. Golgi-associated PDZ and coiled-coil motif-containing protein (Homo sapiens), Q9HD26. purified CAL PDZ, TMR-peptide fluorescence polarization, 1 h. 300,000 tested, 0.92% active. inhibition, % at 24.9 µM;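 active = mean inhibition of at least 30% with at least half of replicates also reaching 30%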;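 note: 0% = DMSO neutral control and 100% = excess unlabeled competitor peptide PRC23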
CDK5 p35 inh – inhibitors of human CDK5/p35 kinase, primary screen, biochemical, single concentration; Recombinant CDK5/p35, ADP-Glo luminescence, 60 min; AID 488839, 2010; 330,000 tested, 0.01% active; inhibition, % at 10 µM; Cyclin-dependent kinase 5 (Homo sapiens) + Cyclin-dependent kinase 5 activator 1 (Homo …;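 active = highest replicate inhibition of at least 50% and at least 75% of replicates reaching 50%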;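 note: plate controls were DMSO neutral control for no effect and GW8510 at 10 µM for full effect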
Target sequence (Q00535 whole entry, looked up): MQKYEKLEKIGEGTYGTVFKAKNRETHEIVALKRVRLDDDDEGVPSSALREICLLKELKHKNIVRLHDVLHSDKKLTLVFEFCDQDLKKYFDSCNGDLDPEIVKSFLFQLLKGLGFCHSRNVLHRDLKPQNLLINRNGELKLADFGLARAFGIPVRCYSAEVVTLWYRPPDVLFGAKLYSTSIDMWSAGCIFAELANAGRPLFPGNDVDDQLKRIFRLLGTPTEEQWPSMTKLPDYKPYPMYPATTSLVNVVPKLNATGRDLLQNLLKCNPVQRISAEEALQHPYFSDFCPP
Target sequence (Q15078 whole entry, looked up): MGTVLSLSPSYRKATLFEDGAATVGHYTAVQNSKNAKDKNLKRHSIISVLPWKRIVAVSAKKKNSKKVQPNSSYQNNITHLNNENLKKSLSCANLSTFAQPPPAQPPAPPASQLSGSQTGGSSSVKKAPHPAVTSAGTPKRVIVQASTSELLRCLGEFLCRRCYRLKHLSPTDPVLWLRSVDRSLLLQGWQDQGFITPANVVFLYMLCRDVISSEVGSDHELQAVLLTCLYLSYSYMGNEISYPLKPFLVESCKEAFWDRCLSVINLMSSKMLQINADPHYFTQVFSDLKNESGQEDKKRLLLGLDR
PvdQ inh – P. aeruginosa PvdQ acylase inhibitors, primary screen, biochemical, fluorescence, plate reader and imaging, single point; PvdQ acylase [Pseudomonas aeruginosa LESB58]; purified PvdQ acylase; inhibition, % at 10 µM; 340,000 tested, 0.063% active; in the data active = inhibition above about 30%, passing the limit was not always enough;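 note: 0% = vehicle neutral wells and 100% = reference inhibitor wells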
Glyco luc inh – increase of ERlucT glycosylation luciferase signal, primary screen, N-linked glycosylation inhibitor project, D54 ERlucT cells, luminescence, set 2. D54 ERlucT glycosylation luciferase reporter, 24 h; percent of 100 nM tunicamycin response. reporter increase, % at 12.5 µM. 360,000 tested, 0.23% active. AID 588692, 2011;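 active = mean luciferase reporter signal, scaled so untreated is 0 and the glycosylation-blocking control 100, at or above a set limit in every replicate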;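 note: luciferase carries N-glycosylation sites so blocking glycosylation raises the light; 0% = median of neutral control wells and 100% = median of 100 nM tunicamycin wells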
Vif imaging – HIV Vif self-association inhibitors, primary screen, imaging, HEK293T, single point. 340,000 tested, 0.35% active. AID 602346, 2012. inhibition, % at 7.49 µM. HEK293T cells, Vif self-association by quenched fluorescence, 24 h; in the data active = inhibition above about 50%, passing the limit was not always enough
CAL PDZ FP-2 – CAL PDZ peptide-binding inhibitors, primary screen, biochemical, fluorescence polarization, Cer-tagged CAL PDZ, HTS; 330,000 tested, 0.02% active; inhibition, % at 20 µM; purified CAL PDZ, TMR-peptide fluorescence polarization, 1 h; AID 504414, 2011; Golgi-associated PDZ and coiled-coil motif-containing protein (Homo sapiens), Q9HD26;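 active = highest replicate inhibition of at least 40%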;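 note: plate controls were DMSO neutral control wells for no effect and unlabeled competitor peptide control wells for full effect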
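Control set: unlabelled peptide and DMSO controls / Material: purified CerCALP PDZ construct / Timing: 1 h incubation at room temperature before polarization reading / Doses: 20 µM, one dose / Detection: fluorescence polarization (mP)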
* marks the source's active call; other numbers are inactive results; ? = inconclusive; nt = no result given; + = active, no number.

SMILES	CAL PDZ FP-1	CDK5 p35 inh	PvdQ inh	Glyco luc inh	Vif imaging	CAL PDZ FP-2
Cn1nnnc1Sc1ncnc2scc(-c3ccc([N+](=O)[O-])cc3)c12	-1.2	-0.4	-2.1	-20.7	-4.9	-0.5
c1ccc(CNc2ncnc3c2cnn3-c2ccccc2)cc1	-7.0	-0.5	1.0	25.7*	-2.6	-0.8
COc1ccccc1/C=C/C(=O)NNC(=O)c1cccs1	71.2*	-1.0	-14.4	0.4	2.9	-0.8
C#CCOCCOCCOCCNc1nc(N2CCN(C(=O)CCCCCCCCCCNC(=O)Cn3cc(CCCCCN)nn3)CC2)nc(N2CCN(C(=O)CCCCCCCCCCNC(=O)[C@H](CO)n3cc(CCCCCN)nn3)CC2)n1	-2.8	0.8	-13.9	1.5	53.5*	-1.8
Cc1ccc(Cn2c(=O)n(-c3ccccc3)c(=O)c3ccc(C(=O)NCc4ccco4)cc32)cc1	nt	1.0	12.3	-3.9	0.0	0.0
O=C(c1ccc(NS(=O)(=O)c2cccc(F)c2)cc1)N1CCCCC1	35.7*	-1.3	-19.2	-2.0	-5.0	-1.5
CC(C)(C)NC(=O)CN(Cc1ccc(F)cc1)C(=O)Cn1nnc(-c2ccc(F)cc2)n1	-2.6	-1.2	-5.1	-1.7	58.4*	-2.5
COc1ccc(-c2oc3ccccc3c2C#Cc2cncn2C)cc1	-1.8	-0.2	3.2	14.0	8.8	-0.8
CCCN(CC(=O)Nc1ccccc1C)C(=O)c1ccc(N2CCCC2=O)cc1	-3.6	1.4	-15.2	-0.9	0.1	0.9
CSc1ccc(CN2CCC(C)(Oc3ccc(F)cc3)C2)cc1 (stereo unspecified)	nt	nt	nt	-1.8	1.7	nt
C[C@H]1O[C@@H](n2cc(F)c(=O)[nH]c2=O)[C@H](O)[C@@H]1O	-1.6	-0.6	-6.2	-0.5	15.4	-0.9
COc1cc2ccccc2cc1C(=O)Nc1ccc(C)cn1	-2.8	0.5	-7.2	-3.3	7.4	-2.5
CCCOC(=O)CN1C(=O)c2ccccc2C1=O	-2.7	0.8	-10.1	2.6	1.7	-2.8
Cc1cc(NS(=O)(=O)c2ccc(NC(=S)NC(=O)c3cccc(S(=O)(=O)N(C)C)c3)cc2)no1	52.2*	-1.2	-11.9	2.4	-6.1	-2.7
COc1ccccc1C(=O)NCC(=O)N1CCN(c2ncccn2)CC1	-3.2	-1.7	-9.4	0.6	2.2	-0.5
CCC1=Nc2cc(C(=O)NCc3ccco3)ccc2Sc2ccc(C)cc21	nt	-1.9	-0.8	11.2	56.9*	-1.4
CCCCC(NS(=O)(=O)c1ccc(OC)cc1)C(=O)O (stereo unspecified)	49.2*	-0.8	-14.3	2.5	7.1	3.3
CCN(C[C@H]1N[C@@](Cc2ccccc2)(C(=O)OC)[C@H]2C(=O)N(Cc3ccccc3)C(=O)[C@@H]12)C(=O)Nc1ccc(C(F)(F)F)cc1	4.7	-0.1	-19.0	-7.7	nt	-0.6
CN1/C(=C\C=Nc2ccc3ccccc3c2)C(C)(C)c2ccccc21	-17.7	0.1	1.1	-2.0	78.2*	0.6
COCCCNC1=C(C#N)C(=O)NC(c2cccs2)S1 (stereo unspecified)	nt	nt	nt	0.2	nt	nt
Cn1c(Cc2cccs2)n[nH]c1=S	37.8*	0.8	-15.6	1.3	0.3	-0.1
CCOC(=O)c1c(S(=O)(=O)NCC(C)c2ccccc2)c(C)n(C)c1C (stereo unspecified)	-4.3	1.2	9.6	-2.3	-7.6	-2.2
CCc1noc(C)c1C(=O)N(CCOC)c1c(N)n(CC(C)C)c(=O)[nH]c1=O	38.0*	-0.7	-9.8	1.5	4.7	0.3
Cc1ccc(S(=O)(=O)NC(CC(C)C)C(=O)N2CC(C)OC(C)C2)cc1 (stereo unspecified)	75.5*	0.6	-1.4	16.5	-34.1	-0.3
CCOC(=O)c1csc(-c2csc(CCNC(=O)c3ccccc3)n2)n1	nt	nt	nt	-2.6	50.8*	nt
SMILES	CAL PDZ FP-1	CDK5 p35 inh	PvdQ inh	Glyco luc inh	Vif imaging	CAL PDZ FP-2
COC(=O)C(C(=O)OC)=C(/C=C/C=C/N(C)C)N(C)C	-6.5	-0.9	-2.8	0.3	-0.4	nt
O=C(COC(=O)c1cc(=O)[nH]c2ccccc12)NCCc1ccccc1	-6.5	0.2	-5.1	0.3	6.3	-2.2
Cn1c(Cc2ccccc2)n[nH]c1=S	0.2	0.1	-16.2	2.2	10.7	-1.3
Cc1cccc(C)c1NC(=O)CN(C)C(=O)c1ccc2nc[nH]c2c1	-6.2	1.0	0.1	0.6	1.0	0.3
COc1ccc2o/c(=N\O)c(C(=O)Nc3ccc(C)cc3)cc2c1	79.6*	-0.9	-23.3	1.1	0.5	0.2
COc1ccc(C(=O)C[n+]2cccc(Br)c2)cc1	32.0*	0.4	7.6	0.9	-9.7	0.0
CCOC(=O)c1ccc(-n2c(C)nc3c(cnn3-c3ccc(Cl)cc3)c2=O)cc1	-3.9	-0.1	6.3	2.0	-0.9	1.1
N#Cc1cc2c(=O)n3ccccc3nc2n(Cc2cccnc2)c1=O	-2.4	1.0	-19.5	2.9	nt	-1.7
Cn1c(=O)c(=O)n(C)c2cc(N3CCOCC3)c(NS(=O)(=O)c3ccc(Br)cc3)cc21	-2.6	-0.7	-4.4	-0.5	-2.2	-0.4
C=CCn1c(SC2CCOC2=O)nc2sc(C)c(C)c2c1=O (stereo unspecified)	48.6*	0.2	-15.9	1.1	21.7	nt
O=C(CSc1nnnn1-c1ccccc1)CSc1nnnn1-c1ccccc1	-2.6	-0.9	2.1	-2.8	10.2	-1.4
O=C(Cc1cccc(C(F)(F)F)c1)NCc1cccnc1	-0.5	-0.8	-4.4	0.4	nt	-2.2
O=C1CSC(c2ccc([N+](=O)[O-])cc2)N1CCN1CCCCC1 (stereo unspecified)	44.0*	0.3	11.2	0.7	13.3	-1.0
CCOC(=O)C1CCCN(C(=O)c2cc(S(=O)(=O)N(C)C)ccc2N2CCCC2)C1 (stereo unspecified)	-3.1	-1.0	?	1.5	55.6*	-4.2
CCN1CCC[C@H]1CNCCCn1cnc2c(SC)ncnc21	nt	nt	nt	0.2	-19.8	nt
COCCNCC(=O)Nc1nc(C)cs1	-2.3	-3.1	3.6	-0.5	59.2*	-2.7
CC[C@]1(C(=O)OC)[C@H]2C(=O)N(C)C(=O)[C@H]2[C@H]2CN=C(SCc3ccc(OC)cc3)N21	2.9	11.1	10.2	1.4	2.2	-0.5
CC1(Oc2ccc(F)cc2)CCN(Cc2ccccc2OC(F)F)C1 (stereo unspecified)	nt	nt	nt	2.8	13.2	nt
